Legend:
Details in all cases: stereoisomer not certain
OR10G2 (Homo sapiens) = target: T1, OR10G2 (Homo sapiens) (UniProt Q8NGC3)
T1 sequence (whole entry): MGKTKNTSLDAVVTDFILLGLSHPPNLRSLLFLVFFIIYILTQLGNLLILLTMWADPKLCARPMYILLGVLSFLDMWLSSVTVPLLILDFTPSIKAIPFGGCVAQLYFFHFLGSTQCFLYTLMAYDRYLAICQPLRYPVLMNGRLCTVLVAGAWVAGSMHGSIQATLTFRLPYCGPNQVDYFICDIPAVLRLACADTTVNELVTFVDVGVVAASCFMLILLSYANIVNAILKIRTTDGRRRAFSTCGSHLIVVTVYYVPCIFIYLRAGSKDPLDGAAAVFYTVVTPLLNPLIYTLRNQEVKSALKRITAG
In short: (§1)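 Each receptor–molecule pair is labelled responsive or non-responsive (inactive) according to whether the original authors judged the measured signal statistically different from baseline. The data were taken from the main text and supplementary material of published papers and checked for typos and inconsistencies. Assay methods differed by source, with transient luciferase assays in mammalian cell lines being common.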

OR10G3 (Homo sapiens) = target: T2, OR10G3 (Homo sapiens) (UniProt Q8NGC4)
T2 sequence (whole entry): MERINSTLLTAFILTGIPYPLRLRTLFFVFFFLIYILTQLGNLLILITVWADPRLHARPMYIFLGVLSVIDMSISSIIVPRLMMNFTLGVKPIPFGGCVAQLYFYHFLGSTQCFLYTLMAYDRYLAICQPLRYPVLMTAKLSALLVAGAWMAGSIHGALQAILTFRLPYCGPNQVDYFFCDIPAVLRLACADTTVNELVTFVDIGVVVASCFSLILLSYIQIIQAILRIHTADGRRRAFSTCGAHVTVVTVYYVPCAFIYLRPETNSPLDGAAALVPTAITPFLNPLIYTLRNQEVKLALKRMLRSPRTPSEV
In short: as §1

OR10G4 (Homo sapiens) = target: T3, OR10G4 (Homo sapiens) (UniProt Q8NGN3)
T3 sequence (whole entry): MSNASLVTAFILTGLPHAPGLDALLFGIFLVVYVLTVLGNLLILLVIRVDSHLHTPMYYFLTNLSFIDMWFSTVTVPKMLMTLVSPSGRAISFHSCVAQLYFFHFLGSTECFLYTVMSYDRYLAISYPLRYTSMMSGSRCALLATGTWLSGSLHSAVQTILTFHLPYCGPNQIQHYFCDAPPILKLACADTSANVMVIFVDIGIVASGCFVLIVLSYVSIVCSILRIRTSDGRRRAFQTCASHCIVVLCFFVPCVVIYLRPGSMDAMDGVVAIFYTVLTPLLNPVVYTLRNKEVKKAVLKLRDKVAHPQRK
In short: as §1

OR10G6 (Homo sapiens) = target: T4, OR10G6 (Homo sapiens) (UniProt Q8NH81)
T4 sequence (whole entry): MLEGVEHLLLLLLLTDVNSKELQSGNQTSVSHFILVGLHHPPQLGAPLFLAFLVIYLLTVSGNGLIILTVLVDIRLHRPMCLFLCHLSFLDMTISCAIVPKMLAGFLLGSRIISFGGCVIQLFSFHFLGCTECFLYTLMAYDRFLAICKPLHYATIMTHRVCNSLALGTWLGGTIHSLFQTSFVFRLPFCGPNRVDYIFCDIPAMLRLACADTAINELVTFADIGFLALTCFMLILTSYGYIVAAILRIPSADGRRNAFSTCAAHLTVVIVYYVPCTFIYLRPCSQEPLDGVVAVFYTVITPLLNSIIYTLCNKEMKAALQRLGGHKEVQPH
In short: as §1

OR10G7 (Homo sapiens) = target: T5, OR10G7 (Homo sapiens) (UniProt Q8NGN6)
T5 sequence (whole entry): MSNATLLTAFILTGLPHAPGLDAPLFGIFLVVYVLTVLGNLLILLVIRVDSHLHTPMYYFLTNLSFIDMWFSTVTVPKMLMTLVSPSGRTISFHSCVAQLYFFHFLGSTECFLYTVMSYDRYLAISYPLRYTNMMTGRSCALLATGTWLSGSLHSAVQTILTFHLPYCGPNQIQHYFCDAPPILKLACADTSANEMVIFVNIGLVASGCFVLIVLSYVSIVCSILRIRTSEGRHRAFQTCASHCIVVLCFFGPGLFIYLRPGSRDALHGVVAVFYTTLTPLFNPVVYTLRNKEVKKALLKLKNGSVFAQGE
In short: as §1

OR10G8 (Homo sapiens) = target: T6, OR10G8 (Homo sapiens) (UniProt Q8NGN5)
T6 sequence (whole entry): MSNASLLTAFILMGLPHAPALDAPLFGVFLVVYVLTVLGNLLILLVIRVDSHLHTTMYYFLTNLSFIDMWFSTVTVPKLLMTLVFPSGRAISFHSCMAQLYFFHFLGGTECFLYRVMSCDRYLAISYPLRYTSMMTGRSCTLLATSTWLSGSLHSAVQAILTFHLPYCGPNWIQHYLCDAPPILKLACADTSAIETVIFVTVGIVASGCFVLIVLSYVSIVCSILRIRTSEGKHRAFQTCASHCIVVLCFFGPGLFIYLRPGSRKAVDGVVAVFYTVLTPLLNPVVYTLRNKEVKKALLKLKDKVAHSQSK
In short: as §1

OR10G9 (Homo sapiens) = target: T7, OR10G9 (Homo sapiens) (UniProt Q8NGN4)
T7 sequence (whole entry): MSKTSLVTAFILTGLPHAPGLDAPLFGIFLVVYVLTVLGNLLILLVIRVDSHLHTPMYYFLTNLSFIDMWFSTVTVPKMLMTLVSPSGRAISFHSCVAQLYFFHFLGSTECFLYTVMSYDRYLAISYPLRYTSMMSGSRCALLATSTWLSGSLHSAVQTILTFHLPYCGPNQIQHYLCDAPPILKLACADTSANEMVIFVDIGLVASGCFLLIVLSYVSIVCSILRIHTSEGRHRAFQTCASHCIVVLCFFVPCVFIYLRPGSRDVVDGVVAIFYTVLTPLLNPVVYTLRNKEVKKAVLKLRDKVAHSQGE
In short: as §1

OR10H1 (Homo sapiens) = target: T8, OR10H1 (Homo sapiens) (UniProt Q9Y4A9)
T8 sequence (whole entry): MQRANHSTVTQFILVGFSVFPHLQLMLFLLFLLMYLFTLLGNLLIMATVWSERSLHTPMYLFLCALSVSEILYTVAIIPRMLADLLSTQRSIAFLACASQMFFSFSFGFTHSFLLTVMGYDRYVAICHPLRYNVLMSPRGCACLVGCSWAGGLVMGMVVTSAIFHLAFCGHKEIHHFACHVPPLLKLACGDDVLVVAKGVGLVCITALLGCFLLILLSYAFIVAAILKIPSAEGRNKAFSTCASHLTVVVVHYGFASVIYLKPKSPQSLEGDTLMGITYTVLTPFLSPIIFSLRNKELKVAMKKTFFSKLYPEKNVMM
In short: as §1

OR10H2 (Homo sapiens) = target: T9, OR10H2 (Homo sapiens) (UniProt O60403)
T9 sequence (whole entry): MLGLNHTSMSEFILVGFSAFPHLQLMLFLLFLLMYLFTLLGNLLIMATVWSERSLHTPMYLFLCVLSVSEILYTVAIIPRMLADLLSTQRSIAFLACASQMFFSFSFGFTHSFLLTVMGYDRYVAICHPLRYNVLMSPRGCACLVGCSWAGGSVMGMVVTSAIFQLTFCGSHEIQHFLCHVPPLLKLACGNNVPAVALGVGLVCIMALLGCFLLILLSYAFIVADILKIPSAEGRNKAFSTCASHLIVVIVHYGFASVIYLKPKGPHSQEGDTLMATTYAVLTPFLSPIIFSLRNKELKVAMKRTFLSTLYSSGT
In short: as §1

OR10H3 (Homo sapiens) = target: T10, OR10H3 (Homo sapiens) (UniProt O60404)
T10 sequence (whole entry): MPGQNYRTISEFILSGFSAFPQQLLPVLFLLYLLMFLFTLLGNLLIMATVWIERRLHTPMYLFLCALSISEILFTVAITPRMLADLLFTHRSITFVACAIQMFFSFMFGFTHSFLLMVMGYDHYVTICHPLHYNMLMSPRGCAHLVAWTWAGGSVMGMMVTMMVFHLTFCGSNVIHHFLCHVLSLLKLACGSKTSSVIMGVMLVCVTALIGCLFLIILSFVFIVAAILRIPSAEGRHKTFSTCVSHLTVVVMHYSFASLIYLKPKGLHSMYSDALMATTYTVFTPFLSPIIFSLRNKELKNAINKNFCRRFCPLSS
In short: as §1

OR10H4 (Homo sapiens) = target: T11, OR10H4 (Homo sapiens) (UniProt Q8NGA5)
T11 sequence (whole entry): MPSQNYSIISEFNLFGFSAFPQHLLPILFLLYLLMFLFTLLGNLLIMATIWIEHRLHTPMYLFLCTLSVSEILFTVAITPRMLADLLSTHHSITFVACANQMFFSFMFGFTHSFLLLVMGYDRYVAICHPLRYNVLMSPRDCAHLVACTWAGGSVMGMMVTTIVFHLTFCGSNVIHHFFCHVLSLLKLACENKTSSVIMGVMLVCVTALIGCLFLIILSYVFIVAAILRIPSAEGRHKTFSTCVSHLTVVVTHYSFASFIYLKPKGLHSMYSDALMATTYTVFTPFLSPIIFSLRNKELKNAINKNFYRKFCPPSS
In short: as §1

OR10H5 (Homo sapiens) = target: T12, OR10H5 (Homo sapiens) (UniProt Q8NGA6)
T12 sequence (whole entry): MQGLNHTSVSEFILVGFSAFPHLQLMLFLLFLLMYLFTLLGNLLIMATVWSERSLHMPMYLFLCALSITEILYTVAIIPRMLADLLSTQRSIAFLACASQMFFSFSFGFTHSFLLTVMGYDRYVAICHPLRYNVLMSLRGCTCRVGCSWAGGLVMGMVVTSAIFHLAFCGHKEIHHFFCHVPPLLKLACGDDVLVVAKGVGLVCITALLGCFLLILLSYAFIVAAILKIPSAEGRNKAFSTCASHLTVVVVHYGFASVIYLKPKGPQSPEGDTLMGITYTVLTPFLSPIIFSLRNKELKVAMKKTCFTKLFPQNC
In short: as §1

OR10J1 (Homo sapiens) = target: T13, OR10J1 (Homo sapiens) (UniProt P30954)
T13 sequence (whole entry): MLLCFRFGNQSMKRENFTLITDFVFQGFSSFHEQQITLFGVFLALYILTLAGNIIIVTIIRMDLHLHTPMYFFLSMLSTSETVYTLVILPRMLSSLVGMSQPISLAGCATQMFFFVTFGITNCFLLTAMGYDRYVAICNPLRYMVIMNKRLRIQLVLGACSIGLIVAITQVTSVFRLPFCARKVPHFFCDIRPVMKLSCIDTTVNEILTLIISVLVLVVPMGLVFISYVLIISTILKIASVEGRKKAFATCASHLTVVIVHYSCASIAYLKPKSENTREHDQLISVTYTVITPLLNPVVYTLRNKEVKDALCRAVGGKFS
In short: as §1

OR10J3 (Homo sapiens) = target: T14, OR10J3 (Homo sapiens) (UniProt Q5JRS4)
T14 sequence (whole entry): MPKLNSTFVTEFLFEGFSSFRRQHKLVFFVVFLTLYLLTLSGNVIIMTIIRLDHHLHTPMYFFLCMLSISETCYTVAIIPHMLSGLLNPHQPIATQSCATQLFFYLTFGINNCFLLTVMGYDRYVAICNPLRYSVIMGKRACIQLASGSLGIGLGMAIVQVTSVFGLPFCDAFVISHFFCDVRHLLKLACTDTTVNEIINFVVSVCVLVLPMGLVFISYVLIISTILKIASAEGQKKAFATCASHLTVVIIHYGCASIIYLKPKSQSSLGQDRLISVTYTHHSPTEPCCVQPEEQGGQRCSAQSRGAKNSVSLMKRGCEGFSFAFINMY
In short: as §1

OR10J5 (Homo sapiens) = target: T15, OR10J5 (Homo sapiens) (UniProt Q8NHC4)
T15 sequence (whole entry): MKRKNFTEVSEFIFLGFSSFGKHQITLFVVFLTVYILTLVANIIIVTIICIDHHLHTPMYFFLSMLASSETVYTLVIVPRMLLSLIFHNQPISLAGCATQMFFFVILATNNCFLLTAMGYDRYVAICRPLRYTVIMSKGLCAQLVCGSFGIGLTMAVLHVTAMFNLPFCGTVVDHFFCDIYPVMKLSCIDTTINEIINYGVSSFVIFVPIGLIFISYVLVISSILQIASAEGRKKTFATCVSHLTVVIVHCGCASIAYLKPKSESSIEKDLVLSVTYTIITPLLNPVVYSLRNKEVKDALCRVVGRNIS
In short: as §1

OR10K1 (Homo sapiens) = target: T16, OR10K1 (Homo sapiens) (UniProt Q8NGX5)
T16 sequence (whole entry): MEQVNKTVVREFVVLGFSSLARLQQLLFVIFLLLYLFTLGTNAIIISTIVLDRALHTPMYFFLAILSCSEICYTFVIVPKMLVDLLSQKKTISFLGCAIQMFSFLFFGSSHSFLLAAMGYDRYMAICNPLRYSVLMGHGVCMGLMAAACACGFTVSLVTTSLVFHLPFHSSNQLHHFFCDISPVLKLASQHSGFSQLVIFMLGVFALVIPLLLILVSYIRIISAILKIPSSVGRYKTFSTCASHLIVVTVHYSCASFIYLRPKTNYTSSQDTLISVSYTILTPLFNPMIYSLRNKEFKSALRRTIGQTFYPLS
In short: as §1

OR10P1 (Homo sapiens) = target: T17, OR10P1 (Homo sapiens) (UniProt Q8NGE3)
T17 sequence (whole entry): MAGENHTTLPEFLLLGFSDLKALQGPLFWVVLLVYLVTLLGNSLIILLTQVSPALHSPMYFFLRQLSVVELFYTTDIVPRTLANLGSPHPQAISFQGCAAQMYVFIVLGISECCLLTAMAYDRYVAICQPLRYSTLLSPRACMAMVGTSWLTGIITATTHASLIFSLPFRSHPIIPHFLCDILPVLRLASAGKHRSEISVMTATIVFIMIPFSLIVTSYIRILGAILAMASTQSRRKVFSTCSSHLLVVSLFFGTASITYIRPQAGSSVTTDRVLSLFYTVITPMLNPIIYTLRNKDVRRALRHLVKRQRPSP
In short: as §1

OR10Q1 (Homo sapiens) = target: T18, OR10Q1 (Homo sapiens) (UniProt Q8NGQ4)
T18 sequence (whole entry): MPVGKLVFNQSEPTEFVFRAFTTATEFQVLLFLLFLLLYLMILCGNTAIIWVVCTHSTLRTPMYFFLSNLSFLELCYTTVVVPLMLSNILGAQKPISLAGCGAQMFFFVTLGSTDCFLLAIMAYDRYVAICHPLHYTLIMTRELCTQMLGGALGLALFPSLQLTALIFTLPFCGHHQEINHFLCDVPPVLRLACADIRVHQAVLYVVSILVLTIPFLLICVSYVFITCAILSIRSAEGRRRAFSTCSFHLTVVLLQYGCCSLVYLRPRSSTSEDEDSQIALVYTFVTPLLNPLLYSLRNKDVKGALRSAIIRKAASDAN
In short: as §1

Measured: odorant receptor agonist call;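 further: active if original authors judged signal statistically different from baseline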

CCCCCCC=CCCC=O
inactive: all assays above

— the M2OR odorant receptor database
